# Data as given in ChEMBL document CHEMBL1156747, “N3-arylmalonamides: a new series of thieno[3,2-b]pyridine based inhibitors of c-Met and VEGFR2 tyrosine kinases” (Bioorg Med Chem Lett, 2009).
# pIC50: −log10 of the molar value. The source made the active and inactive calls. The calls are words filed in the database; no cut-off is given here.
# Legend:
# [1] = target: T1, Hepatocyte growth factor receptor (Homo sapiens, UniProt P08581); assay: Inhibition of GST-fused recombinant C-met expressed in baculovirus infected high five cells after 30 mins by DELFIA assay
# How it was run: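 GST-fused catalytic domains from baculovirus-infected cells, High Five for c-Met (MOI 1) and Sf9 for VEGFR2 (MOI 0.1). DELFIA on immobilized poly(Glu4,Tyr). Enzyme 25 nM (c-Met) or 5 nM (VEGFR2), pre-incubated 4 min on ice with inhibitor and Mg-ATP. Reaction at 30 °C, 30 min (c-Met) or 10 min (VEGFR2), stopped with EDTA. Europium anti-phosphotyrosine read by time-resolved fluorescence. Seven concentrations in triplicate; IC50 from four-parameter fit.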
# Target sequence in this assay (P08581 whole entry, the tested form may be a part): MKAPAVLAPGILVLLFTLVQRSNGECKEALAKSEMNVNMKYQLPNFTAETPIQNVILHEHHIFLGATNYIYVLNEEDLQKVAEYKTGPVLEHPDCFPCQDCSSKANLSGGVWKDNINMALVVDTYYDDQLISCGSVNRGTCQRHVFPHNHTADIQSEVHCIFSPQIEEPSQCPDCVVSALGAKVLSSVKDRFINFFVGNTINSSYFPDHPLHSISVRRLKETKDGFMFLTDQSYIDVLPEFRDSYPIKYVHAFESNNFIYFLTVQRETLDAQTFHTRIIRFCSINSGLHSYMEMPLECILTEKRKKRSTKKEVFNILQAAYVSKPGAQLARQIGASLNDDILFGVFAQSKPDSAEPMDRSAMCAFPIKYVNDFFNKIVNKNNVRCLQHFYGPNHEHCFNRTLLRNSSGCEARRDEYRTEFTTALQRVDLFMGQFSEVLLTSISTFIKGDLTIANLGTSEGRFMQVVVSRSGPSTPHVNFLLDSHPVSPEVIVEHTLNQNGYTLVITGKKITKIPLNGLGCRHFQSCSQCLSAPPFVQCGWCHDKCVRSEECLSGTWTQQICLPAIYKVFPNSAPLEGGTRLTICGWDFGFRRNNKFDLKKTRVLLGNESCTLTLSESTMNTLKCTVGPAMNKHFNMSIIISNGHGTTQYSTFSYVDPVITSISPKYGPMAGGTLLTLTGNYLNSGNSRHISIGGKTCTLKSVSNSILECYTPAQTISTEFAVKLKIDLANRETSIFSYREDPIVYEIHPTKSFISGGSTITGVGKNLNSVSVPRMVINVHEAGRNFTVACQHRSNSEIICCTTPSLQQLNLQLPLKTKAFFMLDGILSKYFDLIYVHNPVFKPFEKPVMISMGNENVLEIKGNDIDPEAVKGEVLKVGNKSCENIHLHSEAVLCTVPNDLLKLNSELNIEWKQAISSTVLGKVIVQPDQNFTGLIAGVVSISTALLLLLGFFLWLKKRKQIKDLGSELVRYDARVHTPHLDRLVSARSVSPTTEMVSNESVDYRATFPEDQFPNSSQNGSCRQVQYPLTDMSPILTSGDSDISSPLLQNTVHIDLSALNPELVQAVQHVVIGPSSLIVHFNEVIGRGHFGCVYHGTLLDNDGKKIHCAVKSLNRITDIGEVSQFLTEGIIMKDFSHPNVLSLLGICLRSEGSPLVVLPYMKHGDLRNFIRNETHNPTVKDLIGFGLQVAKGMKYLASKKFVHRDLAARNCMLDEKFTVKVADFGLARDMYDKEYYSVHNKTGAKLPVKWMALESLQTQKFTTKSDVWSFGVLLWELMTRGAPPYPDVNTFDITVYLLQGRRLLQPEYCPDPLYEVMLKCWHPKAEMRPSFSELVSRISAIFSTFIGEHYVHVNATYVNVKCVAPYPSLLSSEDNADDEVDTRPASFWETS
# [2] = target: T1, Hepatocyte growth factor receptor; assay: Inhibition of TPR-met autophosphorylation expressed in HEK293T cells after 150 mins by ELISA; format: cell-based; settings: hek-293t
# How it was run: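 293T clone stably expressing activated TPR-Met under a CMV promoter, exposed to compound dilutions for 150 min. Autophosphorylation measured in lysates by ELISA with anti-phosphotyrosine (4G10), HRP reporter antibody and chemiluminescent read-out. IC50 from 4-parameter fit of triplicate means.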
# Target sequence in this assay (P08581 25-1390 limits assumed): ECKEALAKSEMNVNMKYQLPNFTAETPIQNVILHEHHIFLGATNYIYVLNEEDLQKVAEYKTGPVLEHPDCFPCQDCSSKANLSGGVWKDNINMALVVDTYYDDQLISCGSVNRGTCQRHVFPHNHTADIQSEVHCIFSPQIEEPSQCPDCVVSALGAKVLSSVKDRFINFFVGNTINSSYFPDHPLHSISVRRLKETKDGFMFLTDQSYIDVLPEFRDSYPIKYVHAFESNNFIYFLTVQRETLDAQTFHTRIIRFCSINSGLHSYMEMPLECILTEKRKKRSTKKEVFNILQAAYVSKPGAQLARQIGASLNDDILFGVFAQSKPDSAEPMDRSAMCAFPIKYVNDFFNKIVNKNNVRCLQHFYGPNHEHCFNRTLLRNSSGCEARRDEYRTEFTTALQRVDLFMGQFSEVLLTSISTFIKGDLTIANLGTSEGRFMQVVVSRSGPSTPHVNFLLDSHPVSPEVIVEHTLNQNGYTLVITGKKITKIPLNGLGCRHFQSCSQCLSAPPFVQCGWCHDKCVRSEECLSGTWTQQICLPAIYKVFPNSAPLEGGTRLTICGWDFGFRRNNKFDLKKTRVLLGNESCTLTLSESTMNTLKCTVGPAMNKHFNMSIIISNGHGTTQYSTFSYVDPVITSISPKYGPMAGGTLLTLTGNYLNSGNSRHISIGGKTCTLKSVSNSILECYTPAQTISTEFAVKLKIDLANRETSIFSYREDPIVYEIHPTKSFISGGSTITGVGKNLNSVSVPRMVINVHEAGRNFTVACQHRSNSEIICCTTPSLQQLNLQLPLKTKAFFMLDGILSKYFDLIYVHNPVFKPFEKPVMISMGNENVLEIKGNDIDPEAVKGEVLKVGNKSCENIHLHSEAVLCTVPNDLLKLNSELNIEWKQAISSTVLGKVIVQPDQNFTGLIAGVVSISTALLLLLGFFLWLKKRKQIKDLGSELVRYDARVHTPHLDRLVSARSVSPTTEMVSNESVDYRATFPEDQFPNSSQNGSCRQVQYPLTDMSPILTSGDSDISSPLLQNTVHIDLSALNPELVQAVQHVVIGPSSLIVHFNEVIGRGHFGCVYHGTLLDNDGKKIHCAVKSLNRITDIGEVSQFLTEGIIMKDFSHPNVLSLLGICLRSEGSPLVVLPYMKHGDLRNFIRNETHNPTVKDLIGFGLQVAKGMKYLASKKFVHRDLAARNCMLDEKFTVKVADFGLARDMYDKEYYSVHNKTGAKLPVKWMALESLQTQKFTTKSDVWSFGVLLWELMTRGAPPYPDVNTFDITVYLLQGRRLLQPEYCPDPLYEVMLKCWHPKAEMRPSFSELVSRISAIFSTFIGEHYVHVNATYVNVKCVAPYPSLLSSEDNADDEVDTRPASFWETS
# [3] = target: T2, Vascular endothelial growth factor receptor 2 (Homo sapiens, UniProt P35968); assay: Inhibition of GST-fused recombinant VEGFR2 expressed in baculovirus infected Sf9 cells after 30 mins by DELFIA assay
# [4] = target: Vascular endothelial growth factor receptor 3 (Homo sapiens) (UniProt P35916); assay: Inhibition of VEGFR3 at 100 nM by radiometric protein kinase assay
# How it was run: (§1)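 Single-concentration kinase selectivity panel run as radiometric protein kinase assays by an outside screening service; percent inhibition reported.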
# [5] = target: Aurora kinase A (Homo sapiens) (UniProt O14965); assay: Inhibition of Aurora A at 100 nM by radiometric protein kinase assay; how it was run: as §1
# [6] = target: Ephrin type-B receptor 4 (Homo sapiens) (UniProt P54760); assay: Inhibition of EphB4 at 100 nM by radiometric protein kinase assay; how it was run: as §1
# [7] = target: Proto-oncogene tyrosine-protein kinase Src (Homo sapiens) (UniProt P12931); assay: Inhibition of c-SRC at 100 nM by radiometric protein kinase assay; how it was run: as §1
# [8] = target: Cyclin-dependent kinase 2/cyclin E (Homo sapiens) (UniProt P24864+P24941+O96020); assay: Inhibition of CDK2/Cyclin E at 100 nM by radiometric protein kinase assay; format: protein-complex assay; how it was run: as §1
# [9] = target: Epidermal growth factor receptor (Homo sapiens) (UniProt P00533); assay: Inhibition of EGFR at 100 nM by radiometric protein kinase assay; how it was run: as §1
# [10] = target: Inhibitor of nuclear factor kappa-B kinase subunit beta (Homo sapiens) (UniProt O14920); assay: Inhibition of IKK-beta at 100 nM by radiometric protein kinase assay; how it was run: as §1
# [11] = target: Glycogen synthase kinase-3 beta (Homo sapiens) (UniProt P49841); assay: Inhibition of GSK3-beta at 100 nM by radiometric protein kinase assay; how it was run: as §1
# [12] = target: RAC-alpha serine/threonine-protein kinase (Homo sapiens) (UniProt P31749); assay: Inhibition of PKBalpha at 100 nM by radiometric protein kinase assay; how it was run: as §1
# [13] = test system: HUVEC; assay: Antiangiogenic activity in HUVEC cells assessed as inhibition of VEGF-induced tubule growth at 100 nM; format: functional, cell-based; settings: Homo sapiens
# [14] = Half life in rat at 2.17 to 2.86 mg/kg, iv; format: ADME, organism-based; parameters: dose 2.17-2.86 mg/kg, route intravenous; settings: in vivo
# How it was run: (§2)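 Rat pharmacokinetics with intravenous dosing at 2.17–2.86 mg/kg and oral dosing at 4.28–4.98 mg/kg. Oral Cmax and AUC normalised per mg/kg.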
# [15] = Clearance in rat at 2.17 to 2.86 mg/kg, iv and 4.28 to 4.98 mg/kg, po; format: ADME, organism-based; settings: in vivo; how it was run: as §2
# [16] = Volume of distribution at steady state in rat at 2.17 to 2.86 mg/kg, iv and 4.28 to 4.98 mg/kg, po; format: ADME, organism-based; settings: in vivo, read-out: Vdss; how it was run: as §2
# [17] = Tmax in rat at 4.28 to 4.98 mg/kg, po; format: ADME, organism-based; parameters: dose 4.28-4.98 mg/kg, route oral; settings: in vivo; how it was run: as §2
# [18] = test system: Rattus norvegicus; assay: Cmax in rat at 4.28 to 4.98 mg/kg, po; format: ADME, organism-based; parameters: dose 4.28-4.98 mg/kg, route oral; settings: in vivo; how it was run: as §2
# [19] = Oral bioavailability in rat at 4.28 to 4.98 mg/kg; format: ADME, organism-based; settings: in vivo; how it was run: as §2
# [20] = test system: A549; assay: Inhibition of HGF-induced cell migration in human A549 cells by wound healing assay; format: functional, cell-based
# [21] = test system: DU-145; assay: Inhibition of HGF-induced scattering in human DU145 cells; format: functional, cell-based
# [22] = target: T2, Vascular endothelial growth factor receptor 2; assay: Inhibition of VEGFR2 assessed as inhibition of ERK phosphorylation
# How it was run: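 Cellular assay: ERK phosphorylation was measured after VEGF stimulation.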
# [23] = test system: HUVEC; assay: Antiproliferative activity against HUVEC cells assessed as inhibition of […] proliferation; format: functional, cell-based; settings: Homo sapiens
# [24] = test system: HUVEC; assay: Antiangiogenic activity in HUVEC cells assessed as inhibition of VEGF-induced tubule growth; format: functional, cell-based; settings: Homo sapiens
# [25] = test system: A549; assay: Antitumor activity against human A549 cells xenografted model assessed as tumor growth inhibition at 40 mg/kg, po qd after 14 days; format: functional; settings: A549, 336 h, read-out: TGI
# [26] = Antitumor activity against human U87MG cells xenografted model assessed as tumor growth inhibition at 40 mg/kg, po qd after 10 days; format: functional, U-87MG ATCC; settings: U-87 MG, 240 h, read-out: TGI
# [27] = test system: MKN-45; assay: Antitumor activity against human MKN45 cells xenografted model assessed as tumor growth inhibition at 40 mg/kg, po qd after 12 days; format: functional; settings: MKN-45, 288 h, read-out: TGI
# [28] = target: Receptor-type tyrosine-protein kinase FLT3 (Homo sapiens) (UniProt P36888); assay: Inhibition of Flt3 at 100 nM by radiometric protein kinase assay; how it was run: as §1
# [29] = target: Angiopoietin-1 receptor (Homo sapiens) (UniProt Q02763); assay: Inhibition of […] at 100 nM by radiometric protein kinase assay; how it was run: as §1
# [30] = target: Platelet-derived growth factor receptor alpha (Homo sapiens) (UniProt P16234); assay: Inhibition of PDGFRalpha at 100 nM by radiometric protein kinase assay; how it was run: as §1
# [31] = target: Mast/stem cell growth factor receptor Kit (Homo sapiens) (UniProt P10721); assay: Inhibition of c-Kit at 100 nM by radiometric protein kinase assay; how it was run: as §1
# [32] = target: Vascular endothelial growth factor receptor 1 (Homo sapiens) (UniProt P17948); assay: Inhibition of VEGFR1 at 100 nM by radiometric protein kinase assay; how it was run: as §1
# T2 sequence (P35968 whole entry, the tested form may be a part): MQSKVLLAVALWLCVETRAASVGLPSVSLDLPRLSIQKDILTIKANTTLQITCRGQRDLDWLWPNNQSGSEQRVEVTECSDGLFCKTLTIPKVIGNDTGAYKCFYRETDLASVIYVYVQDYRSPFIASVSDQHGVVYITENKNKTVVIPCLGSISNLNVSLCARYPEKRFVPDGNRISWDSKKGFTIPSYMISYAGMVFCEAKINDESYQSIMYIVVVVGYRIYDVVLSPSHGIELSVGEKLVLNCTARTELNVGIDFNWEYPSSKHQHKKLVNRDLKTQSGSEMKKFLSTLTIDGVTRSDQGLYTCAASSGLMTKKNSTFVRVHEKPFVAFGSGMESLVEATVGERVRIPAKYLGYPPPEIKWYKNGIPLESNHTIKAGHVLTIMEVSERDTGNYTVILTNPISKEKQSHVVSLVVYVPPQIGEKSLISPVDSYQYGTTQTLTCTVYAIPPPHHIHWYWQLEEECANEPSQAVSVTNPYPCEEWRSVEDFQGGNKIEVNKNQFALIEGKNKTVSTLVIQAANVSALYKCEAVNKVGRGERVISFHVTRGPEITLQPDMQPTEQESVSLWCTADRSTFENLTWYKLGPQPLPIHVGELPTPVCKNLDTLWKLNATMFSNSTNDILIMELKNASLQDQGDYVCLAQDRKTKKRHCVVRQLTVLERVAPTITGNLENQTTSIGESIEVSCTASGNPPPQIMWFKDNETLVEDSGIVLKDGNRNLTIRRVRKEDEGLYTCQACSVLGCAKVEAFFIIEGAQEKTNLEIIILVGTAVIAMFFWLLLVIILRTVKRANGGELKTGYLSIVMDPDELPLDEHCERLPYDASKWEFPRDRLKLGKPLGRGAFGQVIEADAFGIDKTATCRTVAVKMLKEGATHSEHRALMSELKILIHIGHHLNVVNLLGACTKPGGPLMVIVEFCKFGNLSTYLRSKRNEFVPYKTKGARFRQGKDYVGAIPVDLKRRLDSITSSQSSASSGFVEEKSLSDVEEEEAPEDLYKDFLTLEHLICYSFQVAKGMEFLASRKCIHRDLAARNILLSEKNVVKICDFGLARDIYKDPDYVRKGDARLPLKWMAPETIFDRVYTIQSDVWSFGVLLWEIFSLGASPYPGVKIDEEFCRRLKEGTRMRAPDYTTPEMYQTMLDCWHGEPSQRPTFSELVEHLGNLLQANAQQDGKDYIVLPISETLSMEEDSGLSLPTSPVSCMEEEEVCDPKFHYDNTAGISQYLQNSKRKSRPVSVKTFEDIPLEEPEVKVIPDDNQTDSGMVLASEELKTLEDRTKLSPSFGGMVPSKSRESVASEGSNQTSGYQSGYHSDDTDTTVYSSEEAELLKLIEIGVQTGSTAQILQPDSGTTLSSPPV
# Glycogen synthase kinase-3 beta (Homo sapiens), sequence (P49841 whole entry, looked up): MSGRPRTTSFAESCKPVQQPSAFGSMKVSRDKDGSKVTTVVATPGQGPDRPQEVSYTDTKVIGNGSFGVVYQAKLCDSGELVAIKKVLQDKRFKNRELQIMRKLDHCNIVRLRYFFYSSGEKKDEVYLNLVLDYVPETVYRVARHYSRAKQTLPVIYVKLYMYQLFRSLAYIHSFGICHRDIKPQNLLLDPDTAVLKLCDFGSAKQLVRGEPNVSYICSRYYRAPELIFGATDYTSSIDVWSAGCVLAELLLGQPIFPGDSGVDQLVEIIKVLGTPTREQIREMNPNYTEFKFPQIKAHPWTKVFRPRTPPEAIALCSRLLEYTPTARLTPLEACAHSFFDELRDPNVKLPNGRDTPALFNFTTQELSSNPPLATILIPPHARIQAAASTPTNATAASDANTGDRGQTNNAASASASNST
# Proto-oncogene tyrosine-protein kinase Src (Homo sapiens), sequence (P12931 2-536 limits assumed): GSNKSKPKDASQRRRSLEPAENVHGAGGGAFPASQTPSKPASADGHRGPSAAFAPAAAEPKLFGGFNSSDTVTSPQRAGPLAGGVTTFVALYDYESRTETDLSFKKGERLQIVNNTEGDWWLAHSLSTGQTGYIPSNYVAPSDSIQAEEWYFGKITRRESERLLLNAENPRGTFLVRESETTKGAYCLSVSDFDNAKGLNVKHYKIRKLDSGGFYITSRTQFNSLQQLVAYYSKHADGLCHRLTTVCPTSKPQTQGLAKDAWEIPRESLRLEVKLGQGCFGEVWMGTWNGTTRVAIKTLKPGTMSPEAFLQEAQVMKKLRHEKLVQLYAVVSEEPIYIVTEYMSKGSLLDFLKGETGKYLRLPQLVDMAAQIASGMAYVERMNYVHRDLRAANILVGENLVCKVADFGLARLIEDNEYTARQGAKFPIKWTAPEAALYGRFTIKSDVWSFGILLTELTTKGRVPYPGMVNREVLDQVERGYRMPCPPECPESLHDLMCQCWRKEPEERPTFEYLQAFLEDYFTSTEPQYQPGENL
smiles,measurement,setting,value
CCn1cnc(-c2cc3nccc(Oc4ccc(NC(=O)CC(=O)NC5CCCCC5)cc4F)c3s2)c1,pIC50,[1],7.28
same,pIC50,[2],6.23
same,pIC50,[3],8.00
CCn1cnc(-c2cc3nccc(Oc4ccc(NC(=O)C5(C(=O)Nc6ccccc6)CC5)cc4F)c3s2)c1,inhibition,[4],97%
same,inhibition,[5],96%
same,inhibition,[6],95%
same,inhibition,[7],93%
same,inhibition,[8],< 5%
same,inhibition,[9],< 5%
same,inhibition,[10],< 5%
same,inhibition,[11],< 5%
same,inhibition,[12],< 5%
same,Activity,[13],Active
same,pIC50,[1],7.62
same,pIC50,[2],8.40
same,half-life,[14],3.1 h
same,clearance,[15],16.5 mL/min/kg
same,Vd,[16],2.2 L/kg
same,Tmax,[17],2 h
same,Cmax normalised,[18],0.1 µM/mg/kg
same,bioavailability,[19],33%
same,pIC50,[20],6.66
same,pIC50,[21],7.40
same,pIC50,[22],9.00
same,pIC50,[23],9.52
same,pIC50,[24],> 8.52
same,inhibition in vivo at 40 mg/kg,[25],54%
same,inhibition in vivo at 40 mg/kg,[26],70%
same,inhibition in vivo at 40 mg/kg,[27],101%
same,inhibition,[28],100%
same,inhibition,[29],100%
same,inhibition,[30],99%
same,inhibition,[31],99%
same,inhibition,[32],98%
CCn1cnc(-c2cc3nccc(Oc4ccc(NC(=O)CC(=O)Nc5ccccc5C(F)(F)F)cc4F)c3s2)c1,pIC50,[1],7.04
same,pIC50,[2],6.82
CN(C)[C@@H]1CCN(C(=O)c2cc3nccc(Oc4ccc(NC(=O)CC(=O)Nc5ccccc5)cc4F)c3s2)C1,pIC50,[2],6.25
CCn1cnc(-c2cc3nccc(Oc4ccc(NC(=O)CC(=O)Nc5ccccc5F)cc4F)c3s2)c1,pIC50,[1],7.49
same,pIC50,[2],7.46
CCn1cnc(-c2cc3nccc(Oc4ccc(NC(=O)CC(=O)Nc5cccc(F)c5)cc4F)c3s2)c1,pIC50,[1],7.28
same,pIC50,[2],6.06
same,pIC50,[3],8.00
Cn1ccnc1C(=O)c1cc2nccc(Oc3ccc(NC(=O)CC(=O)Nc4ccccc4)cc3F)c2s1,pIC50,[1],7.44
same,pIC50,[2],7.40
O=C(CC(=O)Nc1ccc(Oc2ccnc3cc(C(=O)N4CCCC4)sc23)c(F)c1)Nc1ccccc1,pIC50,[2],5.70
CCn1cnc(-c2cc3nccc(Oc4ccc(NC(=O)CC(=O)Nc5ccc(F)cc5)cc4F)c3s2)c1,pIC50,[1],7.62
O=C(O)Cn1cnc(C(=O)c2cc3nccc(Oc4ccc(NC(=O)CC(=O)Nc5ccccc5)cc4F)c3s2)c1,pIC50,[1],7.44
same,pIC50,[2],< 5.30
CCn1cnc(C(=O)c2cc3nccc(Oc4ccc(NC(=O)CC(=O)Nc5ccccc5)cc4F)c3s2)c1,pIC50,[1],7.72
same,pIC50,[2],6.74
same,half-life,[14],2.6 h
same,clearance,[15],5.5 mL/min/kg
same,Vd,[16],0.82 L/kg
same,Tmax,[17],5.7 h
same,Cmax normalised,[18],0.18 µM/mg/kg
same,bioavailability,[19],12%
CCn1cnc(-c2cc3nccc(Oc4ccc(NC(=O)CC(=O)Nc5ccccc5O)cc4F)c3s2)c1,pIC50,[1],7.59
same,pIC50,[2],6.22
CCn1cnc(-c2cc3nccc(Oc4ccc(NC(=O)C5(C(=O)Nc6ccccc6F)CC5)cc4F)c3s2)c1,pIC50,[1],7.42
same,pIC50,[2],6.92
Cn1cnc(C(=O)c2cc3nccc(Oc4ccc(NC(=O)CC(=O)Nc5ccccc5)cc4F)c3s2)c1,pIC50,[1],7.60
same,pIC50,[2],6.47
CCn1cnc(-c2cc3nccc(Oc4ccc(NC(=O)CC(=O)Nc5ccccc5OC)cc4F)c3s2)c1,pIC50,[2],7.36
CN(C)CCn1cnc(C(=O)c2cc3nccc(Oc4ccc(NC(=O)CC(=O)Nc5ccccc5)cc4F)c3s2)c1,pIC50,[1],7.70
same,pIC50,[2],6.72
CCn1cnc(-c2cc3nccc(Oc4ccc(NC(=O)CC(=O)N(C)c5ccccc5)cc4F)c3s2)c1,pIC50,[1],7.48
same,pIC50,[2],7.51
same,half-life,[14],0.91 h
same,clearance,[15],8.67 mL/min/kg
same,Vd,[16],0.33 L/kg
same,Tmax,[17],0.5 h
same,Cmax normalised,[18],0.29 µM/mg/kg
same,bioavailability,[19],60%
